Assay outcomes as filed in PubChem.
KCC2 mod – modulates chloride dependent transport by human KCC2 | Q9H2X9 | KCC2 cells, thallium flux FluoZin-2 fluorescence | B-score of Tl+ flux slope (higher = more flux/activation; lower = inhibition) at 10 µM | 2.2% of 190,000 active;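 active = thallium flux slope and its plate-corrected score both differing from the plate sample mean at a set confidence after two filtering rounds, in either direction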;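 also: slope of fluorescence scaled to starting intensity during 10 to 20 s after thallium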
MrgX1 PAM – allosterically activates human MrgX1 receptor signaling | Q96LB2 | MrgX1-HEK293, Fluo-4 calcium flux, FDSS; hits give high values | B-score at 10 µM | 0.63% of 310,000 active | AID 588675;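 active = plate-corrected calcium response at least 3 library SD above typical, normal starting fluorescence, not activating the receptor alone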;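 also: compound read alongside a low EC10 to EC30 dose of BAM8-22 agonist; peak minus trough fluorescence over baseline measured at the second addition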
Target sequence (Q96LB2 whole entry, looked up): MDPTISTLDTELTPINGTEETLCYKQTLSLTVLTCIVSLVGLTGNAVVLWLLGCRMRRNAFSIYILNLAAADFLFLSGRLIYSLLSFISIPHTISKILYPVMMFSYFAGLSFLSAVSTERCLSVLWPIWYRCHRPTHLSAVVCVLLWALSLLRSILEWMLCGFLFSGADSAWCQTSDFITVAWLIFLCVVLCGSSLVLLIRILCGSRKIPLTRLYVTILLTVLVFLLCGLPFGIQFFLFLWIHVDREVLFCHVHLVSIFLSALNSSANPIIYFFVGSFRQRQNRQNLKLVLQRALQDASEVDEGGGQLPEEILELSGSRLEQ
RGS4 pot – potentiators or activators of RGS4; HEK293 M3R/inducible RGS4, carbachol calcium flux Fluo4; hits give low values; B-score at 10 µM; 0.92% of 310,000 active;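 active = B-score of the integrated calcium signal more than 4 SD below the library mean, with starting fluorescence not abnormally high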;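 also: negative B-score means reduced calcium response which marks RGS4 activation or potentiation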
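Material: Inducible-RGS4 HEK293 cells carrying M3 receptor; also added: carbachol at ECmax as muscarinic agonist stimulus; incubation: compound preincubation 20 min at room temperature before agonist; signal: Fluo4-AM (2 µM) calcium-flux fluorescence, kinetic read; measure: integrated calcium ratio converted to B score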
MrgX1 ag – activates human MrgX1 receptor signaling | Q96LB2 | MrgX1-HEK293 cells, Fluo-4 calcium fluorescence, agonist mode; hits give high values | B-score at 10 µM | 0.44% of 310,000 active;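 active = calcium response B-score plate-corrected fluorescence ratio at least 3 library SD, with starting fluorescence B-score inside 5 SD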
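Test system: HEK293 cells stably expressing human MrgX1 receptor; Input: fifteen thousand cells per well; Dosing: compound delivered in addition one of three; Schedule: overnight seeding, then 1 h dark dye loading; Technique: Fluo-4 NW calcium fluorescence; Measure: B-scored fluorescence response ratio; Controls: positive and negative controls per plate.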
RGS4 inh – human RGS4 inhibition; P49798; HEK293 M3R/RGS4 inducible, Fluo-4 calcium flux; hits give high values; triggered by carbachol at its EC20; B-score at 10 µM; 0.45% of 310,000 active;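 active = B-score, a plate-corrected calcium signal, over three deviations above library mean, with baseline fluorescence within five deviations of library mean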;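 also: RGS4 expression induced by doxycycline in cells with stable M3 receptor; B-score is computed from the integrated fluorescence ratio over baseline after carbachol; higher B-score means a larger calcium signal and so more RGS4 inhibition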
Target sequence (P49798 whole entry, looked up): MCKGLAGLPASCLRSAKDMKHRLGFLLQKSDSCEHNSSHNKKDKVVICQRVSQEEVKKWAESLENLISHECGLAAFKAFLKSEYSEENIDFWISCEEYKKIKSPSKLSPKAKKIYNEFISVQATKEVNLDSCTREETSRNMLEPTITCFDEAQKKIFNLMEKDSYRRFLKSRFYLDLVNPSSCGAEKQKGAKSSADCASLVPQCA
MrgX1 antagonist – antagonists of human MrgX1 receptor; Q96LB2; MRGX1-HEK293 calcium flux, Fluo-4, BAM8-22 antagonism; hits give low values; B-score at 10 µM; 1.3% of 310,000 active;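 active = calcium-response B-score plate-corrected more than 3 library SD below zero, starting fluorescence within 5 deviations, no agonist response on first addition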;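 also: peak minus trough fluorescence over baseline after final BAM8-22 challenge near maximal dose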
RGS4 inh valid – validation of RGS4 inhibitors. calcium response, % at 10 µM. HEK293 M3R/RGS4, carbachol calcium Fluo-4 fluorescence; carbachol added at its EC20; 0 = buffer wells, 100 = carbachol control. 65% of 1,700 active. shares compounds with RGS4 inh. AID 492999;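 active = duplicate-averaged calcium response above the buffer-only control mean plus 5 SD of those controls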;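 also: integrated fluorescence ratio F max minus min over baseline F0; higher response in RGS4-induced cells means RGS4 inhibition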
RGS4 uninduced – non-induced cell nonspecific activity of RGS4 inhibitors; shares compounds with RGS4 inh; HEK293 M3R non-induced, carbachol calcium Fluo-4; submaximal (EC20) carbachol stimulus; buffer wells 0%, carbachol control wells 100%; activity (percent), % at 10 µM; 20% of 1,900 active; AID 493000; call rule not given here;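 also: RGS4 induction absent so cells express M3R without RGS4; higher means more calcium signal and flags a non-specific hit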
RGS4 inh ctr2 – signal in non-induced cells without carbachol, RGS4 inhibitor counter-screen; shares compounds with RGS4 inh; HEK293 M3R/RGS4 non-induced, Fluo-4 calcium, no carbachol; normalised: buffer wells 0%, carbachol wells 100%; calcium response (agonist-mode artifact), % at 10 µM; 22% of 1,900 active;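 active = duplicate-averaged calcium rise in uninduced cells above buffer wells' mean plus 5 SD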
A number is an active result; – = inactive; · = no result shown. The list is not random: actives were taken first. Their share in the collection is about 4.7%.

SMILES | KCC2 mod | MrgX1 PAM | RGS4 pot | MrgX1 ag | RGS4 inh | MrgX1 antagonist | RGS4 inh valid | RGS4 uninduced | RGS4 inh ctr2
COc1ccc(OC)c(N(CC(=O)NN=C2CCN(C)CC2)S(=O)(=O)c2ccccc2)c1 | · | – | – | – | – | – | · | · | ·
Cc1ccc(/C=c2/sc3n(c2=O)CCCN=3)o1 | – | – | – | – | 5.3 | – | – | – | 12%
O=C(CO)N/N=C/c1c2ccccc2cc2ccccc12 | – | – | – | – | – | – | · | · | ·
C=C(C)COc1cc2oc(=O)c(CC(=O)N3C[C@H]4C[C@@H](C3)c3cccc(=O)n3C4)c(C)c2cc1Cl | · | – | – | – | – | – | · | · | ·
CCOC(=O)c1c(C)[nH]c(C)c1S(=O)(=O)N(C)CC(=O)N(C)Cc1ccccc1 | · | – | – | – | – | – | · | · | ·
CN(C)c1ccc(/C=C(\NC(=O)c2ccccc2)C(=O)NCc2cccnc2)cc1 | · | – | – | – | – | – | – | – | –
O=[N+]([O-])c1c(Nc2ccccc2O)ccc2nonc12 | – | – | – | – | – | – | · | · | ·
Cn1c(=O)c2c(nc(CN3CCc4ccccc4C3)n2CCc2ccccc2)n(C)c1=O | – | · | · | · | · | · | · | · | ·
O=C(COc1ccc(/C=C2/NC(=O)NC2=O)cc1)Nc1ccc(F)cc1 | · | – | – | – | – | – | · | · | ·
N#Cc1ccc(-c2nc3ccccc3c(=O)n2O)cc1 | · | – | – | – | – | – | · | · | ·
O=C(O)c1ccccc1N/N=C/C1=C(N2CCOCC2)C(=C\c2ccccc2)/CC1 | – | – | – | 39 | 8.2 | – | 30% | – | 140%
CCOc1cc(/C=C2\COc3ccccc3C2=O)cc(Br)c1OCC(=O)N(C)C | · | – | – | – | 8.3 | – | 27% | – | –
COc1ccc(-c2sc3ccccc3c2C#CCCO)cc1 | · | – | – | – | 4.87 | – | 9.0% | – | –
O=C(Nc1ccc2c(c1)OCCO2)c1c[nH]c(=O)n(-c2ccc(F)c(Cl)c2)c1=O | · | – | – | – | – | – | · | · | ·
CC1CCCCN1Cc1c(O)ccc2c(=O)c(-c3nc4ccccc4s3)c(N)oc12 (centres undefined) | – | – | – | – | 12 | – | 10% | – | –
O=C(CN(Cc1ccc(Cl)c(Cl)c1)S(=O)(=O)c1ccccc1)N/N=C\c1ccc2c(c1)OCO2 | – | – | – | – | 6.66 | – | 18.0% | – | –
COc1ccc(-c2nc(CS(=O)CC(=O)NC3CCCCC3C)c(C)o2)cc1 (centres undefined) | · | – | – | – | – | – | · | · | ·
CC(C)Oc1ccc(C(=O)/C=C2/C(=O)Nc3ccccc32)cc1 | · | – | – | – | 5.1 | – | 10% | 72% | –
CCCCCCCCN1[C@@H](CC(=O)OC)c2cc(F)ccc2S1(=O)=O | · | – | – | – | – | – | · | · | ·
N#Cc1ccccc1NC(=O)C1SC(=Nc2ccccc2)C(C(=O)Nc2ccc(Cl)cc2)=C1N (centres undefined) | – | – | – | – | 5.8 | – | – | – | –
COc1ccc(C)c2sc(N(CCCN(C)C)C(=O)c3ccc4c(c3)OCCO4)nc12 | · | – | – | – | – | – | · | · | ·
Nc1c(S(=O)(=O)c2cccs2)c2nc3ccccc3nc2n1Cc1cccs1 | – | – | – | – | – | – | · | · | ·
O=C1/C(=C/c2ccc([N+](=O)[O-])cc2)C=C(c2ccccc2)N1c1ccc(O)cc1 | – | – | – | – | 5.1 | – | 9.0% | – | –
O=C(O)CCCC(=O)Nc1ccccc1SCCS(=O)(=O)c1ccc(Cl)cc1 | · | – | – | – | – | – | · | · | ·
COc1cc2nc(N(CCCN(C)C)C(=O)c3ccc(C(=O)c4ccccc4)cc3)sc2cc1OC | · | – | – | – | – | – | · | · | ·
SMILES | KCC2 mod | MrgX1 PAM | RGS4 pot | MrgX1 ag | RGS4 inh | MrgX1 antagonist | RGS4 inh valid | RGS4 uninduced | RGS4 inh ctr2
CC(=O)c1ccc(N(CC(=O)NC2CCCCC2)C(=O)CNC(=O)c2ccco2)cc1 | · | – | – | – | – | – | · | · | ·
CCN(CC(=O)NC1CCCC1)S(=O)(=O)c1ccc(Br)cc1 | · | – | – | – | – | – | · | · | ·
O=C(NC(C(=O)N/N=C/c1c2ccccc2cc2ccccc12)c1n[nH]c(=O)c2ccccc12)c1ccccc1 (centres undefined) | – | – | – | – | – | – | – | – | 127.5%
CCN(CC)c1nc(N)c2c(N)nc3c(c2c1C#N)CC(c1ccccc1)O3 (centres undefined) | – | – | – | – | 5.3 | – | 18.0% | – | –
Cc1ccc(S(=O)(=O)N/N=C/c2cccc3c2OCCO3)cc1 | – | – | – | – | – | – | · | · | ·
Cc1cc(C2(c3ccc(O)c(C)c3)C(=O)N(C)c3ccc(Br)cc32)ccc1O | · | – | – | – | 13 | – | 28% | – | –
Cc1ccc(CNC(=O)CNS(=O)(=O)c2ccc(Br)s2)cc1 | · | – | – | – | – | – | · | · | ·
Cc1ccccc1OCc1nnc(SCC(=O)Nc2ccc3c(c2)oc2ccccc23)n1C | – | – | – | – | 5.1 | – | 14% | – | –
COc1ccc(-c2csc(NC3OC(=O)c4c3ccc(OC)c4OC)n2)cc1OC (centres undefined) | – | – | – | – | 11 | – | 44% | – | –
CCn1c(SCC(=O)Nc2ccccc2N2CCCCC2)nc2c1c(=O)n(C)c(=O)n2C | – | – | – | – | – | – | · | · | ·
Cn1cc(C(=O)N2CCN(c3cccc(Cl)c3)CC2)c(=O)c2cc(S(=O)(=O)N3CCOCC3)ccc21 | · | – | – | – | – | – | · | · | ·
COc1ccc(C2CC(c3ccc(C)o3)=NN2C(C)=O)cc1 (centres undefined) | – | – | – | – | – | – | · | · | ·
O=C(COc1ccc(F)cc1)NCCCn1ccnc1 | · | · | – | · | – | · | · | · | ·
Cc1ncc(CO)c2c1Oc1nc(-c3ccccc3)nc(SCC(=O)N3CCOCC3)c1C2 | · | – | – | – | – | – | · | · | ·
COC(=O)c1c(-c2cccc(C)c2)csc1NC(=O)C1CCCO1 (centres undefined) | – | – | – | – | – | – | · | · | ·
O=C1C=CC(=O)N1c1ccc(O)cc1 | – | – | – | – | 14 | – | 75% | 72% | 14%
O=C(Nc1ccc2[nH]ccc2c1)c1ccc(F)cc1 | – | – | – | – | – | – | · | · | ·
CC(=O)N(Cc1cc2ccccc2[nH]c1=O)c1ccc(C)cc1 | · | – | – | – | – | – | · | · | ·
NC(=O)c1sc(=S)n(-c2ccc(Br)cc2)c1N | – | – | – | – | – | – | · | · | ·
Cc1cc(C2=NNC(=NC3CC3)SC2)c(C)n1Cc1ccco1 | – | – | · | – | · | – | · | · | ·
O=C(Nc1cccn(Cc2c(Cl)cccc2Cl)c1=O)c1c(Cl)cccc1Cl | – | – | – | – | – | – | · | · | ·
CCC(=O)Nc1ccc(NC(=O)c2ccc3c(c2)OCO3)cc1 | – | – | – | – | – | – | · | · | ·
CCOC(=O)C1CCN(C(c2cc3ccc(C)c(C)c3[nH]c2=O)c2nnnn2C2CCCCC2)CC1 (centres undefined) | – | – | – | – | – | – | – | – | 19%
